MrgX1 antagonist – blocks BAM8-22 activation of human MrgX1 receptor. Q96LB2. MRGX1-HEK293 calcium flux, Fluo-4, BAM8-22 antagonism; stronger effect = lower value. B-score at 10 µM. 1.3% of 310,000 active;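 active = calcium-response B-score plate-corrected more than 3 library SD below zero, starting fluorescence within 5 deviations, no agonist response on first addition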;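 note: peak minus trough fluorescence over baseline after final BAM8-22 challenge near maximal dose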
Target sequence (Q96LB2 whole entry, looked up): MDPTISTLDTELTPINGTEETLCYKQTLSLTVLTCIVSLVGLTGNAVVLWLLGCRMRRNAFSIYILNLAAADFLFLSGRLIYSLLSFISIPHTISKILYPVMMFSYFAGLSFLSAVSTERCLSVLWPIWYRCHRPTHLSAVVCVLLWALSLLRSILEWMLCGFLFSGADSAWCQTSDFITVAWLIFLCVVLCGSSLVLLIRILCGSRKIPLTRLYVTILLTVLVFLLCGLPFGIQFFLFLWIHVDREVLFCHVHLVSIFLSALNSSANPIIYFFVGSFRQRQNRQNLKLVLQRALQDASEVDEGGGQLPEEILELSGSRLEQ
MrgX1 allo act – human MrgX1 positive allosteric modulation, primary screen; B-score at 10 µM; 0.63% of 310,000 active; MrgX1-HEK293, Fluo-4 calcium flux, FDSS; stronger effect = higher value; AID 588675; Q96LB2;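 active = plate-corrected calcium response at least 3 library SD above typical, normal starting fluorescence, not activating the receptor alone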;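 note: compound read alongside a low EC10 to EC30 dose of BAM8-22 agonist; peak minus trough fluorescence over baseline measured at the second addition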
MrgX1 agonist – activates human MrgX1 receptor signaling | MrgX1-HEK293 cells, Fluo-4 calcium fluorescence, agonist mode; stronger effect = higher value | 0.44% of 310,000 active | AID 588627 | Q96LB2 | B-score at 10 µM;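 active = calcium response B-score plate-corrected fluorescence ratio at least 3 library SD, with starting fluorescence B-score inside 5 SD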
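System – MrgX1-expressing HEK293 cells · Incubation – cells plated overnight, dye loaded 0.5 h 37 °C, 0.5 h room temperature · Technique – kinetic Fluo-4 NW fluorescence of intracellular calcium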
RGS4 inh – human RGS4 inhibition | P49798 | HEK293 M3R/RGS4 inducible, Fluo-4 calcium flux; stronger effect = higher value; triggered by carbachol at its EC20 | B-score at 10 µM | 0.45% of 310,000 active;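 active = B-score, a plate-corrected calcium signal, over three deviations above library mean, with baseline fluorescence within five deviations of library mean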;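 note: RGS4 expression induced by doxycycline in cells with stable M3 receptor; B-score is computed from the integrated fluorescence ratio over baseline after carbachol; higher B-score means a larger calcium signal and so more RGS4 inhibition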
Target sequence (P49798 whole entry, looked up): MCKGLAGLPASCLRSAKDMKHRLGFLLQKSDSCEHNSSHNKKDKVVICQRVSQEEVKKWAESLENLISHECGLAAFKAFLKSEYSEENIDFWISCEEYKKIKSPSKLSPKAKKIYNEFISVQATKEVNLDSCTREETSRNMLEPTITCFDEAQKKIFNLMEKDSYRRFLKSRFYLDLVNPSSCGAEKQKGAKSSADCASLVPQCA
RGS4 pot – potentiators or activators of RGS4. B-score at 10 µM. 0.92% of 310,000 active. AID 463111. HEK293 M3R/inducible RGS4, carbachol calcium flux Fluo4; stronger effect = lower value;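 active = B-score of the integrated calcium signal more than 4 SD below the library mean, with starting fluorescence not abnormally high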;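 note: negative B-score means reduced calcium response which marks RGS4 activation or potentiation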
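Material: M3R-expressing HEK293 line, RGS4 induced by doxycycline | Schedule: Overnight RGS4 induction, 30 min dye load 37 °C, 20 min compound RT | Measured by: Fluo4 fluorescence kinetic imaging of calcium | Read-out: Integrated calcium ratio converted to B score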
MrgX1 ant reconf – human MrgX1 receptor antagonism, re-confirmation screen; shares compounds with MrgX1 antagonist; MrgX1-HEK293, BAM8-22 calcium flux, Fluo-4; stronger effect = lower value; remaining BAM8-22 calcium response % of control (stronger effect = lower value), % at 10 µM; 19% of 2,300 active; AID 602420;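 active = remaining agonist calcium response no higher than 100% minus 3 SD of agonist-only control wells, with starting fluorescence near control levels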;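 note: agonist BAM8-22 given at a near maximal EC90 to ECmax level; peak minus minimum fluorescence divided by baseline after agonist addition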
HEK293 Ca flux – counter-screen for MrgX1 antagonists: effect in parental HEK293 cells; shares compounds with MrgX1 antagonist; Fluo-4 calcium fluorescence, FDSS; fluorescence ratio F(max-min)/F0 at 10 µM; 2% of 4,000 active; AID 624111;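 active = duplicate-averaged calcium fluorescence ratio at least three times the standard deviation of buffer wells, a nonspecific response in parental cells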
HEK293 Ca counter – activity in parental HEK293 cells without MrgX1; shares compounds with MrgX1 antagonist; parental HEK293 calcium flux, Fluo-4 fluorescence ratio; stronger effect = higher value; fluorescence ratio F(max-min)/F0 at 10 µM; 0.4% of 4,000 active; AID 624114;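 active = calcium fluorescence ratio, averaged over duplicates, at least 3 SD of the buffer-well ratio, meaning a nonspecific response in receptor-free cells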;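 note: untransfected parental HEK293 lacking MrgX1 used as counterscreen for MrgX1 allosteric activators; fluorescence change taken during the second addition on a kinetic imager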
HEK293 Ca cntr2 – counter-screen for MrgX1 activators: effect in parental HEK293 cells; shares compounds with MrgX1 antagonist; Fluo-4 calcium fluorescence (FDSS); stronger effect = higher value; fluorescence ratio F(max-min)/F0 at 10 µM; 8.7% of 4,000 active; AID 624115;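 active = calcium fluorescence ratio at least three times the spread of buffer wells, meaning a non-specific response in parental cells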
A number is an active result; 0 = inactive; - = no result given. Only some compounds are listed: those with a hit (about 3.5% of all), similar ones and a draw of the others.

SMILES	MrgX1 antagonist	MrgX1 allo act	MrgX1 agonist	RGS4 inh	RGS4 pot	MrgX1 ant reconf	HEK293 Ca flux	HEK293 Ca counter	HEK293 Ca cntr2
COC(=O)c1ccccc1NC(=O)c1ccc2c(c1)OCCCO2	-10.3	0	0	0	0	0	0	0	0
Cc1cc(NC(=O)CN2CCN(Cc3ccccc3)CC2)nc2c1c(=O)oc1ccccc12	0	0	0	0	0	-	-	-	-
CC(CN1CCOCC1)OC(=O)C(C)(c1ccccc1)c1ccccc1 (configuration not stated)	0	0	0	0	0	-	-	-	-
CCOC(=O)c1ccc(NC(=O)CCNS(=O)(=O)c2cccs2)cc1	-5.4	0	0	0	0	0	0	0	0
COc1ccc(NS(=O)(=O)c2cc3c(cc2C)NC(=O)CO3)c(OC)c1	-4.9	0	0	0	0	0	0	0	0
CC1(C)CC(=O)c2c(Cc3ccccc3)n[nH]c2C1	0	0	0	0	0	-	-	-	-
O=C(OC1CCCCC1=O)c1ccc(S(=O)(=O)Nc2ccccc2)cc1 (configuration not stated)	-5.4	0	0	0	0	0	0	0	0
N=c1n(Cc2ccccc2)c2ccccc2n1CC(O)c1ccccc1 (configuration not stated)	-5.6	0	0	0	0	0	0	0	0
CCCCCCn1c(COc2ccccc2F)nnc1SCC(=O)c1c(N)n(C)c(=O)n(C)c1=O	0	0	0	0	0	-	-	-	-
Nc1nc(N)c(Cc2ccc(Cl)cc2Cl)c(N)n1	-4.78	0	0	0	0	71.2%	0	0	0
Cc1ccccc1C(=O)Nc1ccnn1C1CCN(Cc2cnn(C(C)C)c2)CC1	0	0	0	0	0	-	-	-	-
O=C(NCc1ccccn1)c1ccc(Cl)cc1Cl	0	0	0	0	0	-	-	-	-
CCOC(=O)c1ccccc1NC(=O)COC(=O)C1CCN(S(=O)(=O)c2ccccc2C(=O)OC)CC1	-11	0	0	0	0	0	0	0	0
CCOC(=O)c1ccc(NC(=O)c2ccc3c(c2)C(=O)N(Cc2cccnc2)C3=O)cc1	0	0	0	0	0	-	-	-	-
Cc1ccc(OCC(=O)N2N=C(c3ccncc3)CC2(O)C(F)(F)F)cc1C (configuration not stated)	0	0	0	0	0	-	-	-	-
CCN(C(=O)COC(=O)/C=C/c1ccc(O)c(OC)c1)C1CCS(=O)(=O)C1 (configuration not stated)	0	0	0	0	0	-	-	-	-
CCSc1nnc(NC(=O)COc2ccccc2)s1	0	0	0	0	0	-	-	-	-
Nc1ccc(OCc2ccccc2)cc1	0	0	0	0	0	-	-	-	-
CCCOc1ccc(CSC(=N)N)cc1C(=O)OC	0	0	0	0	0	-	-	-	-
Cc1ccc(Cl)cc1NC(=O)COC(=O)CC1CC2CCC1C2 (configuration not stated)	0	0	0	0	0	-	-	-	-
NNc1nc(Nc2ccccc2)nc(Nc2ccccc2)n1	0	0	0	0	0	-	-	-	-
Cc1c(N(C)S(=O)(=O)c2cc(C(=O)N3CCCC3)ccc2Cl)c(=O)n(-c2ccccc2)n1C	0	0	0	0	0	-	-	-	-
O=C(NCc1cn2ccsc2n1)c1c(F)cccc1Cl	-5	0	0	0	0	0	0	0	0
CCOC(=O)c1sc(NC(=O)CSc2nnnn2-c2ccccc2)nc1C	0	0	0	0	0	-	-	-	-
Cc1ncoc1C(=O)N1CCCC(C(=O)c2ccc(Oc3ccccc3)cc2)C1 (configuration not stated)	0	0	0	0	0	-	-	-	-
SMILES	MrgX1 antagonist	MrgX1 allo act	MrgX1 agonist	RGS4 inh	RGS4 pot	MrgX1 ant reconf	HEK293 Ca flux	HEK293 Ca counter	HEK293 Ca cntr2
Cc1ccnc(NC(=O)C2CCN(S(=O)(=O)c3ccc(C)c(C)c3)CC2)c1	0	0	0	0	0	-	-	-	-
COC(=O)c1ccc(Oc2ccc(S(=O)(=O)N3CCCCC3)cc2N)cc1	-4.89	0	0	0	0	0	0	0	0
CCCC(C)C(=O)OCC(=O)NCc1ccc(OC)c(OC)c1 (configuration not stated)	0	0	0	0	0	-	-	-	-
CCOC(=O)Nc1ccc2c(c1)N(C(=O)CCN(CC)CC)c1ccccc1CC2	0	0	0	0	0	-	-	-	-
O=C(CCNC(=O)c1ccc(Br)cc1)NCc1ccncc1	-6.1	0	0	0	0	0	0	0	0
CCc1ccc(NC(=O)c2cnc(N3CCN(c4ccccn4)CC3)c3ccccc23)cc1	-7.1	0	0	0	-7.2	60%	0	0	0
CCC(C)c1nc2ccsc2c(N2CCOC2=O)c1-c1ccccc1 (configuration not stated)	0	0	0	0	0	-	-	-	-
CN(C)CCNC(=O)c1sc2nc(-c3ccccc3)cc(C(F)(F)F)c2c1N	-7.66	0	0	0	0	0	0	0	0
CS(=O)(=O)N(Cc1ccc(C(=O)N2CCc3ccccc3C2)cc1)c1ccccc1	-7.5	0	0	0	0	0	0	0	0
S=c1[nH]nc(-c2ccc(Cl)cc2Cl)n1-c1ccccc1	0	0	0	0	0	-	-	-	-
COC(=O)c1ccc(NC(=O)CNS(=O)(=O)c2cccs2)cc1	0	0	0	0	0	-	-	-	-
O=C(NCc1ccc(N2CCCC2=O)cc1)Nc1ccccc1	0	0	0	0	0	-	-	-	-
COc1ccc(-n2nc3c(c2NC(=O)COc2cccc(OC)c2)CS(=O)(=O)C3)cc1	-7.5	0	0	0	0	0	0	0	0
CCOC(=O)C1C(=O)NC(N2CCN(Cc3ccccc3)CC2)=NC1c1ccccc1 (configuration not stated)	0	0	0	0	0	-	-	-	-
CCCCc1n[nH]c(=S)n1Cc1ccc(Cl)cc1	-5.7	0	0	0	0	0	0	0	0
O=C(CCc1ccccc1)Nc1cc(C(F)(F)F)ccc1Cl	-4.51	0	0	0	0	0	0	0	0
O=C(OCCN1CCOCC1)c1ccc2c(c1)OCCO2	0	0	0	0	0	-	-	-	-
Cc1ccc(SCCNS(C)(=O)=O)cc1	-5.1	0	0	0	0	0	0	0	0
O=C(CN1C(=O)NC2(CCCCC2)C1=O)Nc1cccc(S(=O)(=O)N2CCOCC2)c1	-5.4	0	0	0	0	0	0	0	0

Source: PubChem (Johns Hopkins Ion Channel Center)
